Results: ChEMBL document CHEMBL1146219, “Synthesis and evaluation of novel radioiodinated benzamides for malignant melanoma” (J Med Chem, 2007)

Experiments:
Settings in all cases: in vivo
[1] = test system: Blood; assay: Biodistribution in blood of B16F0 tumor bearing C57BL/6J mouse at 0.37-0.74 MBq, iv after 24 hrs; assay type: ADME, organism-based
In short: (§1)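 Female C57BL/6J mice (15-18 g) were given B16F0 cells subcutaneously in the left flank (0.1 mL of 3 × 10⁶ viable cells/mL in Ca²⁺/Mg²⁺-free PBS) at 6-7 weeks and used after ten days. [¹²³I]benzamide (0.37-0.74 MBq, 100 µL, saline) was injected via the tail vein. Groups of n = 5 were killed by CO₂ and cervical dislocation. Organs were weighed and γ-counted, and the carcass was counted too.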

[2] = Biodistribution in melanoma of B16F0 tumor bearing C57BL/6J mouse at 0.37-0.74 MBq, iv after 1 hr; assay type: ADME, organism-based, B16-F0; in short: as §1
[3] = Biodistribution in melanoma of B16F0 tumor bearing C57BL/6J mouse at 0.37-0.74 MBq, iv after 6 hrs; assay type: ADME, organism-based, B16-F0
In short: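 Female C57BL/6J mice (15-18 g) carrying s.c. B16F0 flank tumors (0.1 mL of 3 × 10⁶ viable cells per mL in Ca²⁺/Mg²⁺-free PBS, inoculated at 6-7 weeks, used 10 days later). [¹²³I]tracer 0.37-0.74 MBq in saline, 100 µL, tail-vein i.v. Groups of n = 5 killed at 1-72 h. Organs weighed and γ-counted, carcass activity also counted, values as %ID/g.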

[4] = Biodistribution in melanoma of B16F0 tumor bearing C57BL/6J mouse at 0.37-0.74 MBq, iv after 24 hrs; assay type: ADME, organism-based, B16-F0; in short: as §1
[5] = test system: Liver; assay: Biodistribution in liver of B16F0 tumor bearing C57BL/6J mouse at 0.37-0.74 MBq, iv after 1 hr; assay type: ADME, organism-based; in short: as §1
[6] = test system: Liver; assay: Biodistribution in liver of B16F0 tumor bearing C57BL/6J mouse at 0.37-0.74 MBq, iv after 6 hrs; assay type: ADME, organism-based; in short: as §1
[7] = test system: Liver; assay: Biodistribution in liver of B16F0 tumor bearing C57BL/6J mouse at 0.37-0.74 MBq, iv after 24 hrs; assay type: ADME, organism-based; in short: as §1
[8] = test system: Kidney; assay: Biodistribution in kidney of B16F0 tumor bearing C57BL/6J mouse at 0.37-0.74 MBq, iv after 1 hr; assay type: ADME, organism-based; in short: as §1
[9] = test system: Kidney; assay: Biodistribution in kidney of B16F0 tumor bearing C57BL/6J mouse at 0.37-0.74 MBq, iv after 6 hrs; assay type: ADME, organism-based; in short: as §1
[10] = test system: Kidney; assay: Biodistribution in kidney of B16F0 tumor bearing C57BL/6J mouse at 0.37-0.74 MBq, iv after 24 hrs; assay type: ADME, organism-based; in short: as §1
[11] = test system: Lung; assay: Biodistribution in lung of B16F0 tumor bearing C57BL/6J mouse at 0.37-0.74 MBq, iv after 1 hr; assay type: ADME, organism-based; in short: as §1
[12] = test system: Lung; assay: Biodistribution in lung of B16F0 tumor bearing C57BL/6J mouse at 0.37-0.74 MBq, iv after 6 hrs; assay type: ADME, organism-based; in short: as §1
[13] = test system: Lung; assay: Biodistribution in lung of B16F0 tumor bearing C57BL/6J mouse at 0.37-0.74 MBq, iv after 24 hrs; assay type: ADME, organism-based; in short: as §1
[14] = test system: Heart; assay: Biodistribution in heart of B16F0 tumor bearing C57BL/6J mouse at 0.37-0.74 MBq, iv after 1 hr; assay type: ADME, organism-based; in short: as §1
[15] = test system: Heart; assay: Biodistribution in heart of B16F0 tumor bearing C57BL/6J mouse at 0.37-0.74 MBq, iv after 6 hrs; assay type: ADME, organism-based; in short: as §1
[16] = test system: Heart; assay: Biodistribution in heart of B16F0 tumor bearing C57BL/6J mouse at 0.37-0.74 MBq, iv after 24 hrs; assay type: ADME, organism-based; in short: as §1
[17] = test system: Brain; assay: Biodistribution in brain of B16F0 tumor bearing C57BL/6J mouse at 0.37-0.74 MBq, iv after 1 hr; assay type: ADME, organism-based; in short: as §1
[18] = test system: Brain; assay: Biodistribution in brain of B16F0 tumor bearing C57BL/6J mouse at 0.37-0.74 MBq, iv after 6 hrs; assay type: ADME, organism-based; in short: as §1
[19] = test system: Brain; assay: Biodistribution in brain of B16F0 tumor bearing C57BL/6J mouse at 0.37-0.74 MBq, iv after 24 hrs; assay type: ADME, organism-based; in short: as §1
[20] = test system: Blood; assay: Biodistribution in blood of B16F0 tumor bearing C57BL/6J mouse at 0.37-0.74 MBq, iv after 1 hr; assay type: ADME, organism-based; in short: as §1
[21] = test system: Blood; assay: Biodistribution in blood of B16F0 tumor bearing C57BL/6J mouse at 0.37-0.74 MBq, iv after 6 hrs; assay type: ADME, organism-based; in short: as §1
[22] = Biodistribution in tumor of B16F0 tumor bearing C57BL/6J mouse at 0.37-0.74 MBq, iv after 1 hr in presence of haloperidol; assay type: ADME, organism-based, B16-F0
In short: (§2)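 B16F0 tumor-bearing C57BL/6J mice, groups of n = 5, given haloperidol 1 mg/kg i.v. 5 min before the i.v. [¹²³I]tracer (0.37-0.74 MBq). Killed at 1 or 24 h. Tissues γ-counted as for biodistribution and compared with untreated controls by one-way ANOVA, significance p < 0.01.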

[23] = Biodistribution in tumor of B16F0 tumor bearing C57BL/6J mouse at 0.37-0.74 MBq, iv after 24 hrs in presence of haloperidol; assay type: ADME, organism-based, B16-F0; in short: as §2
[24] = Biodistribution in eye of B16F0 tumor bearing C57BL/6J mouse at 0.37-0.74 MBq, iv after 1 hr in presence of haloperidol; assay type: ADME, organism-based
In short: (§3)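 Haloperidol blocking in B16F0-bearing C57BL/6J mice: 1 mg/kg haloperidol was given iv 5 min before the iv [¹²³I]benzamide (0.37-0.74 MBq). Groups of n = 5 were killed at 1 or 24 h. Tissues were weighed and γ-counted as in the biodistribution study and compared with untreated controls by one-way ANOVA, with p < 0.01 taken as significant.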

[25] = Biodistribution in eye of B16F0 tumor bearing C57BL/6J mouse at 0.37-0.74 MBq, iv after 24 hrs in presence of haloperidol; assay type: ADME, organism-based; in short: as §3
[26] = test system: Liver; assay: Biodistribution in liver of B16F0 tumor bearing C57BL/6J mouse at 0.37-0.74 MBq, iv after 1 hr in presence of haloperidol; assay type: ADME, organism-based; in short: as §3
[27] = test system: Liver; assay: Biodistribution in liver of B16F0 tumor bearing C57BL/6J mouse at 0.37-0.74 MBq, iv after 24 hrs in presence of haloperidol; assay type: ADME, organism-based; in short: as §3
[28] = test system: Kidney; assay: Biodistribution in kidney of B16F0 tumor bearing C57BL/6J mouse at 0.37-0.74 MBq, iv after 1 hr in presence of haloperidol; assay type: ADME, organism-based; in short: as §3
[29] = test system: Kidney; assay: Biodistribution in kidney of B16F0 tumor bearing C57BL/6J mouse at 0.37-0.74 MBq, iv after 24 hrs in presence of haloperidol; assay type: ADME, organism-based; in short: as §3
[30] = test system: Lung; assay: Biodistribution in lung of B16F0 tumor bearing C57BL/6J mouse at 0.37-0.74 MBq, iv after 1 hr in presence of haloperidol; assay type: ADME, organism-based; in short: as §3
[31] = test system: Lung; assay: Biodistribution in lung of B16F0 tumor bearing C57BL/6J mouse at 0.37-0.74 MBq, iv after 24 hrs in presence of haloperidol; assay type: ADME, organism-based; in short: as §3
[32] = test system: Blood; assay: Biodistribution in blood of B16F0 tumor bearing C57BL/6J mouse at 0.37-0.74 MBq, iv after 1 hr in presence of haloperidol; assay type: ADME, organism-based
[33] = test system: Blood; assay: Biodistribution in blood of B16F0 tumor bearing C57BL/6J mouse at 0.37-0.74 MBq, iv after 24 hrs in presence of haloperidol; assay type: ADME, organism-based
[34] = test system: Brain; assay: Biodistribution in brain of B16F0 tumor bearing C57BL/6J mouse at 0.37-0.74 MBq, iv after 1 hr in presence of haloperidol; assay type: ADME, organism-based
[35] = test system: Brain; assay: Biodistribution in brain of B16F0 tumor bearing C57BL/6J mouse at 0.37-0.74 MBq, iv after 24 hrs in presence of haloperidol; assay type: ADME, organism-based

Drug uptake [1]: 0.04 % ID/g
Drug uptake [2]: 10.9 % ID/g
Drug uptake [3]: 12.5 % ID/g
Drug uptake [4]: 5.5 % ID/g
Drug uptake [5]: 19.2 % ID/g
Drug uptake [6]: 3.8 % ID/g
Drug uptake [7]: 0.29 % ID/g
Drug uptake [8]: 8.7 % ID/g
Drug uptake [9]: 3.4 % ID/g
Drug uptake [10]: 0.22 % ID/g
Drug uptake [11]: 10.8 % ID/g
Drug uptake [12]: 6.4 % ID/g
Drug uptake [13]: 0.33 % ID/g
Drug uptake [14]: 3 % ID/g
Drug uptake [15]: 0.93 % ID/g
Drug uptake [16]: 0.09 % ID/g
Drug uptake [17]: 3.1 % ID/g
Drug uptake [18]: 0.48 % ID/g
Drug uptake [19]: 0.09 % ID/g
Drug uptake [20]: 1 % ID/g
Drug uptake [21]: 0.34 % ID/g
Drug uptake [22]: 10.5 % ID/g
Drug uptake [23]: 3.3 % ID/g
Drug uptake [24]: 34.8 % ID/g
Drug uptake [25]: 24.6 % ID/g
Drug uptake [26]: 10.1 % ID/g
Drug uptake [27]: 0.12 % ID/g
Drug uptake [28]: 7.3 % ID/g
Drug uptake [29]: 0.1 % ID/g
Drug uptake [30]: 9.7 % ID/g
Drug uptake [31]: 0.14 % ID/g
Drug uptake [32]: 1.46 % ID/g
Drug uptake [33]: 0.03 % ID/g
Drug uptake [34]: 1.61 % ID/g
Drug uptake [35]: 0.06 % ID/g
Structure (SMILES): O=C(NC1CCN(CCF)CC1)c1ccc(I)cc1
